Measurements reported in ChEMBL document CHEMBL1938284, “Synthesis and biological activity of novel organoselenium derivatives targeting multiple kinases and capable of inhibiting cancer progression to metastases” (Eur J Med Chem, 2012).
Activity calls are given as the source filed them. The calls are words filed in the database; no cut-off is given here.

Key:
[1] = biological target: Insulin receptor (Homo sapiens) (UniProt P06213); assay: Inhibition of INSR at 1 uM
Focal adhesion kinase 1 [2] = biological target: T1, Focal adhesion kinase 1 (Homo sapiens, UniProt Q05397); assay: Inhibition of human recombinant full-length FAK using ATP and Poly Glu:Tyr as substrate after 4 hrs by luminescence analysis
Procedure, shortened: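 Human recombinant full-length FAK incubated 4 h at room temperature in kinase buffer with ATP and Poly Glu:Tyr substrate, with or without compound at various concentrations.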
Target sequence in this assay (Q05397 whole entry): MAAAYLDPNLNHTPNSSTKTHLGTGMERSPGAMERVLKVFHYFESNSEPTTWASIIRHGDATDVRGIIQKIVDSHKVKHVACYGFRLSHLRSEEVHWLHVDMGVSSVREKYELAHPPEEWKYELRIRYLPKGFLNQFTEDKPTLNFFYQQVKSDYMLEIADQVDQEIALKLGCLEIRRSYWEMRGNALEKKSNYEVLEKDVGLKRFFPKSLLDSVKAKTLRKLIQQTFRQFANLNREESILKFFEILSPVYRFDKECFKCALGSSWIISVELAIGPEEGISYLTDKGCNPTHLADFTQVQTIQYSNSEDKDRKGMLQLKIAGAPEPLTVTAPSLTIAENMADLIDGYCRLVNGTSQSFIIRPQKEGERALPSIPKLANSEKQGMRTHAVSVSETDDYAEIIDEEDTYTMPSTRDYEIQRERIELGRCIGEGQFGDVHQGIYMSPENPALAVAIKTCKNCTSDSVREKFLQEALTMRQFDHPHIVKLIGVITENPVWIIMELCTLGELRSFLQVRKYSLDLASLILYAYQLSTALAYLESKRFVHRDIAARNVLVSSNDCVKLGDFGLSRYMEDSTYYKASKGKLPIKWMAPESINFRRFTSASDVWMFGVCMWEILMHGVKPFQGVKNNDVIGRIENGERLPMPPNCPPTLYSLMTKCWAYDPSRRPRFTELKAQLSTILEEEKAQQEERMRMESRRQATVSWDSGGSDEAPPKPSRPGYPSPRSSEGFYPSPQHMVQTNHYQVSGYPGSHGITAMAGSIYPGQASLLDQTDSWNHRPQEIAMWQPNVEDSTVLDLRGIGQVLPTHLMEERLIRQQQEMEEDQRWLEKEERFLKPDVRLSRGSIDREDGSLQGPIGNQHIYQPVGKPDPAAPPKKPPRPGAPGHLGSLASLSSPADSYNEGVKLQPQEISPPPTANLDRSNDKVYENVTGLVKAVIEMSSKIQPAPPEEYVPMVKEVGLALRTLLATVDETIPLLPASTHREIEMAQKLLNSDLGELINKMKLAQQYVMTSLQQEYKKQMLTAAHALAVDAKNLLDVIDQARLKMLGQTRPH

[3] = biological target: Proto-oncogene tyrosine-protein kinase Src (Homo sapiens) (UniProt P12931); assay: Inhibition of SRC at 1 uM
Proto-oncogene tyrosine-protein kinase Src (Homo sapiens), sequence (P12931 2-536 limits assumed): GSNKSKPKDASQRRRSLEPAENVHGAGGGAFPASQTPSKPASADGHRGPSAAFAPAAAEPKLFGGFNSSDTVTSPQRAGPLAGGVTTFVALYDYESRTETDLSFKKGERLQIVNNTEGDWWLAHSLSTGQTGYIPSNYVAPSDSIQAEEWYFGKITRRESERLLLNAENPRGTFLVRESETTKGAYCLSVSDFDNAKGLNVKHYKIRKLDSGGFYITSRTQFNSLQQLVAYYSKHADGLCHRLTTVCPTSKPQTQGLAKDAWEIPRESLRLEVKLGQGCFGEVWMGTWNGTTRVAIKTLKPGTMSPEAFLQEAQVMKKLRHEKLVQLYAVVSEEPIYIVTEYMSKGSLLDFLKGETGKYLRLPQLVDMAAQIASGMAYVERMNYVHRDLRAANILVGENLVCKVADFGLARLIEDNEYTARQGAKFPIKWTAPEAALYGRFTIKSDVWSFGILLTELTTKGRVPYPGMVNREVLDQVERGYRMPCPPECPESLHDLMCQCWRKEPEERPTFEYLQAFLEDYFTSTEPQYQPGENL

[4] = biological target: Protein kinase C alpha type (Homo sapiens, UniProt P17252); assay: Inhibition of PKCalpha
[5] = biological target: RAC-alpha serine/threonine-protein kinase (Homo sapiens, UniProt P31749); assay: Inhibition of AKT-1
RAC-alpha serine/threonine-protein kinase, sequence (P31749 whole entry): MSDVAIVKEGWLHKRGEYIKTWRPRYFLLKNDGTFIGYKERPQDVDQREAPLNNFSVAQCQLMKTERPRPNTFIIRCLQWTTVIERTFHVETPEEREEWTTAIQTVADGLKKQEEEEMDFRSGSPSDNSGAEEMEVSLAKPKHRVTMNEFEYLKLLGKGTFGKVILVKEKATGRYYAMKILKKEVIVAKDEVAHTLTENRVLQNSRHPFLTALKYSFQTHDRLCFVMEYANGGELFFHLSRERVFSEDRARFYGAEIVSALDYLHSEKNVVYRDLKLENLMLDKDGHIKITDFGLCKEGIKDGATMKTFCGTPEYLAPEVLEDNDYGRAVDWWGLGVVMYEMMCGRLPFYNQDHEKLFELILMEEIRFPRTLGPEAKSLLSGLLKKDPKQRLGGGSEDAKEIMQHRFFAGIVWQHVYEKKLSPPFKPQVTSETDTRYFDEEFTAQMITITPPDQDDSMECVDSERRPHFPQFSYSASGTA

Mus musculus [6] = assay: Apparent toxicity in SCID mouse xenografted with human MDA231 cells at 60 mg/kg, ip administered 3 times a week for a total of 9 doses; assay type: organism-based; parameters: dose 60 mg/kg, route intraperitoneal; settings: in vivo
Mus musculus [7] = assay: Toxicity in SCID mouse xenografted with human MDA231 cells assessed as body weight loss at 60 mg/kg, ip administered 3 times a week for a total of 9 doses; assay type: organism-based; parameters: dose 60 mg/kg, route intraperitoneal; settings: in vivo
MDA-MB-231 [8] = assay: Antiinvasive activity in human MDA231 cells at 10 uM after 48 hrs by Matrigel matrix assay; assay type: functional
Procedure, shortened: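 Serum-starved MDA-231 cells (30,000) placed with or without compound (10 μM) in the upper compartment of 8-µm Matrigel-coated Boyden chambers. Lower compartment held DMEM 0.2% BSA with 10% serum. Invasion ran 48 h, then invaded cells were fixed, stained and counted under a 40× objective. DMSO normalized to 0% inhibition. Mean ± SD, five experiments.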

Focal adhesion kinase 1 [9] = biological target: T1, Focal adhesion kinase 1; assay: Inhibition of FAK phosphorylation in EGF-stimulated human MDA231 cells using [gamma32P]ATP as substrate at 50 uM after 2 hrs by scintillation counting; assay type: cell-based
Procedure, shortened: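 MDA231 cells serum-starved overnight, treated with compound for 2 h, then stimulated with 20 ng/mL EGF for 30 min. Lysates immunoprecipitated with polyclonal anti-FAK. The immunocomplex was assayed in Hepes/MgCl2/MnCl2 buffer with 3 μCi/nmol [γ-32P]-ATP. Reactions stopped by boiling in SDS sample buffer. Bands excised after SDS-PAGE and counted by scintillation. Figure legend gives N = 4.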

Cancer cell lines = assay: Antitumor activity against human MDA231 cells xenografted in SCID mouse assessed as inhibition of lung metastases of cancer cells at 60 mg/kg, ip administered 3 times a week for a total of 9 doses measured on day 40 by stereomicroscopic analysis; assay type: functional, organism-based; parameters: dose 60 mg/kg
Procedure, shortened: (§1)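 Female SCID mice, 6 per group, given 1.5 million MDA-231-M2 cells into the mammary fat pad. Once tumours were palpable, vehicle or compound was given at 60 mg/kg IP 3 times weekly for 9 injections. Mice sacrificed on day 40. Lungs fixed in 10% Bouin's and surface metastases counted by stereomicroscope. Primary tumour volume also recorded. Groups compared to vehicle by unpaired Student t test.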

MDA-MB-231 [10] = assay: Antiangiogenic activity in human MDA231 cells assessed as inhibition of cell migration at 10 uM after 12 to 24 hrs by wound healing migration assay; assay type: functional, cell-based
Procedure, shortened: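 MDA-231 cells grown on coverslips for 24 h, wounded by scraping with a micropipette tip, washed, then kept in fresh medium at 37 °C with compound at 10 μM final or DMSO. Photographed at 12 and 24 h. Remaining wound area measured. DMSO set to 0% inhibition. Mean ± SD of five independent experiments.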

MDA-MB-231 [11] = assay: Antitumor activity against human MDA231 cells xenografted in SCID mouse assessed as tumor growth inhibition at 60 mg/kg, ip administered 3 times a week for a total of 9 doses measured on day 40; assay type: functional, organism-based; parameters: dose 60 mg/kg; procedure, shortened: as §1
MDA-MB-231 [12] = assay: Cytotoxicity against human MDA231 cells at 50 uM; assay type: functional, cell-based

Insulin receptor (Homo sapiens), sequence (P06213 28-758 limits assumed): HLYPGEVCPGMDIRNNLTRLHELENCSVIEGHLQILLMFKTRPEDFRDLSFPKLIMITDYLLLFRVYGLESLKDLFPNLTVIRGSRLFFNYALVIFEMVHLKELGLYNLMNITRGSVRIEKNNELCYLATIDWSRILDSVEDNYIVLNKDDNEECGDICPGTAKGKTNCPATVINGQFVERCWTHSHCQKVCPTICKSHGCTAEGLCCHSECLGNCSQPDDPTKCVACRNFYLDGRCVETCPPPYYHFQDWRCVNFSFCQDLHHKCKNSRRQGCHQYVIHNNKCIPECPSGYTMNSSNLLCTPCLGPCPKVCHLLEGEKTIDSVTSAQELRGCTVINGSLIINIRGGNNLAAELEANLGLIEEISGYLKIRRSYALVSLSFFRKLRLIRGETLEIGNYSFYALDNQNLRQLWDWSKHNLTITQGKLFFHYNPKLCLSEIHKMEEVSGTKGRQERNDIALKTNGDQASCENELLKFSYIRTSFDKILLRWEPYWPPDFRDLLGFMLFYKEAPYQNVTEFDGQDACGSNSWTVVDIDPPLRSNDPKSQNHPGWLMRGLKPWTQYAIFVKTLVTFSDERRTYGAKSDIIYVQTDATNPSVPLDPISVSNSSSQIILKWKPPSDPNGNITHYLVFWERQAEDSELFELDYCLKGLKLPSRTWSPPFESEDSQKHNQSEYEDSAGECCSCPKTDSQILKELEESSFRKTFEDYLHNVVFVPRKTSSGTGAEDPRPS
Insulin receptor (Homo sapiens), sequence (P06213 763-1382 limits assumed): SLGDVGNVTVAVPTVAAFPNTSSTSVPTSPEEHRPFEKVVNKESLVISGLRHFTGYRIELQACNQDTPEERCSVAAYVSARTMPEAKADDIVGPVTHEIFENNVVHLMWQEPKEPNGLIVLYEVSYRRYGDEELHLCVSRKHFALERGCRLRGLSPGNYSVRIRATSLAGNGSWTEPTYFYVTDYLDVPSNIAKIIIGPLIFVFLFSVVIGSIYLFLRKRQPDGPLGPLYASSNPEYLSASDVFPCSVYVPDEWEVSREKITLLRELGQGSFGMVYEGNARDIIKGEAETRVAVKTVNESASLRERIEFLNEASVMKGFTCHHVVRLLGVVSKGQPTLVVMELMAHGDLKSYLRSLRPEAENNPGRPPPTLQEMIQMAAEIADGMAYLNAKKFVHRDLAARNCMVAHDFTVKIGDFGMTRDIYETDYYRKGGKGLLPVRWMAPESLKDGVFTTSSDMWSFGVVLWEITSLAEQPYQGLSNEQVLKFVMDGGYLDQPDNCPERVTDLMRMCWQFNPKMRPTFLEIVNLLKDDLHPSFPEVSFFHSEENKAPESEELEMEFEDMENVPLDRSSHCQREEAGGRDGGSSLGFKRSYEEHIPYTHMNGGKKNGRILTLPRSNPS

Row | Compound | inhibition [1] | IC50 (Focal adhesion kinase 1 [2]) | inhibition [3] | IC50 [4] | IC50 [5] | Activity (Mus musculus [6]) | Activity (Mus musculus [7]) | Activity (MDA-MB-231 [8]) | inhibition (Focal adhesion kinase 1 [9]) | inhibition (Cancer cell lines) | inhibition (MDA-MB-231 [10]) | growth inhibition (GI) (MDA-MB-231 [11]) | Activity (MDA-MB-231 [12])
1 | O=C(CCCn1[se]c2ccccc2c1=O)N[C@@H]1O[C@H](CO)[C@@H](O)[C@H](O)[C@H]1O | 0% | 960 nM | 0% | 730 nM | 880 nM |  |  |  |  |  |  |  | 
2 | O=c1c2ccccc2[se]n1-c1ccccc1 [EBSELEN] | 0% |  | 0% |  |  | Non-toxic | Non-toxic | inactive | inactive | inactive | inactive | inactive | 
3 | CC(=O)OC[C@H]1O[C@@H](NC(=O)CCCn2[se]c3ccccc3c2=O)[C@H](OC(C)=O)[C@@H](OC(C)=O)[C@@H]1OC(C)=O | 0% | 920 nM | 0% | 740 nM | 800 nM |  |  |  |  |  |  |  | 
4 | CC(=O)OC[C@H]1O[C@@H](O[C@H]2[C@H](OC(C)=O)[C@@H](OC(C)=O)[C@H](n3[se]c4ccccc4c3=O)O[C@@H]2COC(C)=O)[C@H](OC(C)=O)[C@@H](OC(C)=O)[C@H]1OC(C)=O | 0% |  | 0% |  |  | Non-toxic | Non-toxic |  |  | Active |  | Active | Active
